From ChEMBL document CHEMBL4808174, “Exploring Heteroaromatic Rings as a Replacement for the Labile Amide of Antiplasmodial Pantothenamides” (J Med Chem, 2021)
Calls of active or inactive are those of the source. The rule behind the calls is not given here.

Experiments:
[1] = Antiproliferative activity against human HFF cells assessed as cell proliferation at 200 uM incubated for 3 to 4 days in presence of 1 uM pantothenate by SYBR assay
Plasmodium falciparum [2] = assay: Antiplasmodial activity against ring stage Plasmodium falciparum 3D7 infected in human erythrocytes assessed as inhibition of parasite growth incubated for 96 hrs in presence of 1 uM pantothenate by SYBR Green I dye based fluorescence assay; format: functional, organism-based; conditions: 3D7, Erythrocyte
Method in brief: (§1)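 P. falciparum 3D7 ring stages at 0.5% parasitemia and 1% hematocrit in Albumax II medium. Where specified, 100 μM sodium pantothenate was added. Incubation 96 h, then freeze-thaw and SYBR Safe lysis-buffer fluorescence. Chloroquine 0.25-25 μM served as zero-proliferation control. Experiments in triplicate; 100 μM pantothenate data from two experiments.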

[3] = Antiproliferative activity against human HFF cells assessed as cell proliferation at 100 uM incubated for 3 to 4 days in presence of 1 uM pantothenate by SYBR assay
[4] = Selectivity index, ratio of IC50 for human HFF cells to IC50 for Plasmodium falciparum in presence of 1 uM pantothenate; format: toxicity; conditions: HFF cells versus Plasmodium falciparum, read-out: Ratio IC50
Method in brief: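 HFF cells grown 3-4 days in RPMI 1640 with 10% bovine calf serum and antibiotics, with compound up to 200 μM; SYBR Safe-based read-out. Selectivity index = HFF IC50 divided by P. falciparum IC50 at 1 μM pantothenate. Where HFF inhibition stayed below 50%, 200 μM (or 100 μM) was used as the HFF value to set limits.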

Plasmodium falciparum [5] = assay: Antiplasmodial activity against ring stage Plasmodium falciparum 3D7 infected in human erythrocytes assessed as inhibition of parasite growth at 100 uM pretreated with compound followed by parasite infection by SYBR Green I dye based fluorescence assay; format: functional, organism-based; conditions: Erythrocyte
[6] = Apparent permeability of the compound across apical to basolateral side in human Caco-2 cells at 20 uM
[7] = Metabolic stability in human liver microsomes assessed as intrinsic clearance at 1 uM in presence of absence of NADPH regenerating system measured per mg protein by LC-MS analysis; format: ADME, Microsome; conditions: read-out: CLH
Method in brief: (§2)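 Stability in mouse or human liver microsomes was measured with and without an NADPH-regenerating system, giving in vitro t1/2 and intrinsic clearance in μL/min/mg protein.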

Plasmodium falciparum [8] = assay: Antiplasmodial activity against ring stage Plasmodium falciparum 3D7 infected in human erythrocytes assessed as inhibition of parasite growth incubated for 48 hrs by SYBR Green I dye based fluorescence assay; format: functional, organism-based; conditions: Erythrocyte
Method in brief: (§3)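 Triple-sorbitol-synchronized 3D7 ring-stage cultures at 0.5% parasitemia and 1% hematocrit were exposed to compound at ten concentrations at 37 °C in 96% N₂, 3% CO₂, 1% O₂. After 5, 10, 24 or 48 h, cells were washed three times and resuspended without compound. Total culture time 96 h, then SYBR Safe fluorescence. Three experiments in triplicate.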

[9] = Metabolic stability in human liver microsomes assessed as half life at 1 uM in presence or absence of NADPH regenerating system by LC-MS analysis; format: ADME, Microsome
Method in brief: as §2

[10] = Metabolic stability in mouse liver microsomes assessed as intrinsic clearance at 1 uM in presence or absence of NADPH regenerating system measured per mg protein by LC-MS analysis; format: ADME, Microsome; conditions: read-out: CLH
Method in brief: as §2

[11] = Drug concentration in BALB/c mouse plasma at 100 mg/kg/day, ip measured after 3 hrs; format: ADME, organism-based; conditions: whole blood, in the assay text read “whole blood” for “plasma”
Method in brief: (§4)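 Dosing was 100 mg/kg ip in P. berghei-infected female BALB/c mice, repeated at 24 h. 10 μL tail whole blood was sampled by microsampling device at 3 h, at ~24 h (before the second dose) and at 48 h. Samples were extracted with 80% acetonitrile using diazepam as internal standard and quantified by LC-MS MRM against a spiked-blood standard curve of 5 ng/mL-20 μg/mL. LLQ was 16 or 17 nM. Mean of five mice.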

[12] = Drug concentration in BALB/c mouse plasma at 100 mg/kg/day, ip measured after 1 day; format: ADME, organism-based; conditions: whole blood, in the assay text read “whole blood” for “plasma”
Method in brief: as §4

Plasmodium knowlesi = assay: Antiplasmodial activity against Plasmodium knowlesi infected in human erythrocytes assessed as inhibition of parasite growth incubated for 72 hrs in presence of 1 uM pantothenate by SYBR Green I dye based fluorescence assay; format: functional, organism-based; conditions: Erythrocyte
Plasmodium falciparum [13] = assay: Antiplasmodial activity against ring stage Plasmodium falciparum 3D7 infected in human erythrocytes assessed as inhibition of parasite growth incubated for 96 hrs in presence of 100 uM pantothenate by SYBR Green I dye based fluorescence assay; format: functional, organism-based; conditions: 3D7, Erythrocyte
Method in brief: as §1

[14] = Drug degradation in human liver microsomes after 60 mins; format: ADME, Microsome; conditions: read-out: Drug degradation
Method in brief: (§5)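 Degradation in mouse or human liver microsomes was followed over 60 min, with and without an NADPH-regenerating system.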

[15] = Drug degradation in mouse liver microsomes after 60 mins; format: ADME, Microsome; conditions: read-out: Drug degradation
Method in brief: as §5

[16] = Metabolic stability in mouse liver microsomes assessed as half life at 1 uM in presence or absence of NADPH regenerating system by LC-MS analysis; format: ADME, Microsome
Method in brief: as §2

[17] = Drug concentration in BALB/c mouse plasma at 100 mg/kg/day, ip measured after 2 days; format: ADME, organism-based; conditions: whole blood, in the assay text read “whole blood” for “plasma”
Method in brief: as §4

Plasmodium falciparum [18] = assay: Antiplasmodial activity against ring stage Plasmodium falciparum 3D7 infected in human erythrocytes assessed as inhibition of parasite growth incubated for 24 hrs by SYBR Green I dye based fluorescence assay; format: functional, organism-based; conditions: Erythrocyte
Method in brief: as §3

Plasmodium falciparum [19] = assay: Antiplasmodial activity against ring stage Plasmodium falciparum 3D7 infected in human erythrocytes assessed as inhibition of parasite growth incubated for 10 hrs by SYBR Green I dye based fluorescence assay; format: functional, organism-based; conditions: Erythrocyte
Method in brief: as §3

Plasmodium berghei = assay: Antiplasmodial activity against Plasmodium berghei ANKA infected in BALB/c mouse model of malaria assessed as reduction in parasitemia at 100 mg/kg/day, ip for 2 days by Giemsa staining based flow cytometry analysis; format: functional, organism-based; conditions: time 2.0 day
Method in brief: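 Female BALB/c mice, 8-12 weeks, infected ip with 1 × 10⁵ P. berghei ANKA-infected erythrocytes. Once parasitemia reached 0.4-1.5% (5 mice per group), 100 mg/kg was given ip in 150 mM NaCl containing 20.9% v/v DMSO; second dose at 24 h. Daily tail-bleed parasitemia was read by Giemsa-stained thin smear or by flow cytometry (JC-1, Hoechst 33342, anti-CD45/CD71/TER119).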

Plasmodium falciparum [20] = assay: Antiplasmodial activity against ring stage Plasmodium falciparum NF54 infected in human erythrocytes assessed as inhibition of parasite growth incubated for 72 hrs in presence of pantothenate by SYBR Green dye based fluorescence assay; format: functional, organism-based; conditions: NF54, Erythrocyte

| Compound | proliferation at 200 µM [1] [%] | IC50 (Plasmodium falciparum [2]) [nM] | proliferation at 100 µM [3] [%] | selectivity ratio at 1 µM [4] | also measured |
| --- | --- | --- | --- | --- | --- |
| CCCCCc1cc(CCNC(=O)[C@H](O)C(C)(C)CO)on1 | 95 | 4800 | 97 | > 41 | – |
| CCN(CC)CCCC(C)Nc1ccnc2cc(Cl)ccc12 (stereo unspecified) | – | – | – | – | Activity (Plasmodium falciparum [5]): inactive |
| CCCCCCn1cc(CNC(=O)[C@H](O)C(C)(C)CO)nn1 | – | 55 | – | – | – |
| CCCCCc1ncc(CNC(=O)[C@H](O)C(C)(C)CO)o1 | 35 | 80000 | 87 | 1.2 | – |
| CCCCCn1cnc(CNC(=O)[C@H](O)C(C)(C)CO)n1 | 106 | > 100000 | 101 | – | – |
| NNC(=O)N1C(=O)c2cc(S(=O)(=O)[O-])cc3c(N)c(S(=O)(=O)[O-])cc(c23)C1=O.[Li+].[Li+] [LUCIFER YELLOW] | – | – | – | – | Papp A→B at 20 µM [6]: < 1 ×10⁻⁶ cm/s |
| CCCCCCc1cc(CNC(=O)[C@H](O)C(C)(C)CO)no1 | 60 | 240 | 78 | > 830 | – |
| CCCCCc1nnc(CNC(=O)[C@H](O)C(C)(C)CO)[nH]1 | 71 | 40000 | 84 | > 5 | – |
| CCCCCn1cc(CNC(=O)[C@H](O)C(C)(C)CO)nn1 | 77 | 56 | 88 | > 3500 | microsomal CLint at 1 µM [7]: < 7 µL/min/mg; Activity (Plasmodium falciparum [5]): inactive; Activity (Plasmodium falciparum [8]): Active; half-life at 1 µM [9]: > 4.25 h; microsomal CLint at 1 µM [10]: < 7 µL/min/mg; concentration at 3 h [11]: 1100 nM; concentration at 24 h [12]: < 16 nM; IC50 (Plasmodium knowlesi): 28 nM; IC50 (Plasmodium falciparum [13]): > 250 nM; metabolised at 1 h [14]: < 15%; metabolised at 1 h [15]: < 15%; half-life at 1 µM [16]: > 4.25 h; concentration at 48 h [17]: < 16 nM; Activity (Plasmodium falciparum [18]): Active; Activity (Plasmodium falciparum [19]): inactive; Papp A→B at 20 µM [6]: 13 ×10⁻⁶ cm/s; Activity (Plasmodium berghei): inactive |
| CCCCCn1cnc(CNC(=O)[C@H](O)C(C)(C)CO)c1 | 103 | 14000 | 91 | > 14 | – |
| CCCCCc1nnc(CNC(=O)[C@H](O)C(C)(C)CO)s1 | 88 | 960 | 90 | > 200 | IC50 (Plasmodium falciparum [13]): 26000 nM |
| CCCCCC(=O)NCCNC(=O)[C@H](O)C(C)(C)CO | – | – | – | – | IC50 (Plasmodium falciparum [20]): 630 nM |
| CCCCCn1cc(CNC(=O)[C@H](O)C(C)(C)CO)cn1 | 85 | 34000 | 102 | > 5 | – |
| CCCCc1cc(CNC(=O)[C@H](O)C(C)(C)CO)on1 | 101 | 190 | 97 | > 1000 | – |
